In ChEMBL document CHEMBL4513216, “Probing the Open Global Health Chemical Diversity Library for Multistage-Active Starting Points for Next-Generation Antimalarials” (ACS Infect Dis, 2020):

Test: Toxicity liver stage against HepG2, at 10uM
Format: cell-based
Design: test concentration 10 uM, cell line HepG2-A16-CD81EGFP
Conditions: human, HepG2-A16-CD81EGFP cells; read-out: INHIBITION
How it was run: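 Uninfected HepG2-A16-CD81EGFP cells, 3 × 10^3 per well, 1536-well, plated on prespotted compound at 10 μM final, parasite-free screening media added to match infected plates; puromycin 10 μM positive, DMSO 0.5% negative; run in parallel with 48 h PbLuc assay at 37 °C, 5% CO2; viability by CellTiter-Glo luminescence, normalized to controls.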

SMILES | cytotoxicity at 10 µM [%]
O=C(NC[C@H]1CCCC[C@H]1O)c1cccc2[nH]c(-c3ccco3)nc12 | -2.51
COc1ccc(CN2CC(O)CN(C(=O)c3ccccc3)CC2=O)cc1 (stereo unspecified) | 0.331
O=S1(=O)NCC2(CCN(c3ncc(F)cn3)CC2)COc2ccccc21 | 4.74
CN(C)C(=O)c1cc2c(nc1NCC1CC1)CCNCC2 | 8.39
O=C(c1ccoc1)N1CCOCC2(CCN(Cc3cccs3)C2)C1 (stereo unspecified) | -2.98
CCOCC1CN(C(=O)c2ccoc2C)Cc2cnn(C)c21 (stereo unspecified) | -2.48
CC(C)Oc1ncnc2c1CCN(c1cc(C(F)(F)F)ncn1)CC2 | 19
CCOc1ncnc2c1CCN(c1cc(C(F)(F)F)ncn1)CC2 | 12.8
CC1CCCN(c2ncc(C(=O)NCc3ccc(F)c(Cl)c3)c(N)n2)C1 (stereo unspecified) | -2.83
Cc1nsc(C(=O)N2CCc3ccccc3C2)n1 | 5.86
CSc1[nH]nc(NC(=O)c2ccccc2)c1C#N | -9.59
O=C(NCCO)C1(CC2CC(c3ccc(F)cc3)=NO2)CCOCC1 (stereo unspecified) | -2.55
Cc1nc(NCc2nccn2C)cc(C2COCCN2)n1 (stereo unspecified) | 5.32
COCCC(=O)N1CCCC1c1nc(C)c2c(n1)N(C)C(=O)CC2 (stereo unspecified) | -1.04
CN1C[C@@H](C(=O)N2CCOCC2)[C@@]2(CCc3ccccc3C(=O)N2)C1 | 9.87
Cc1nn(C)cc1S(=O)(=O)N(C)[C@@H]1CCC[C@@H](n2ccnc2)[C@@H]1O | -2.78
Cc1cc(-c2ccc(=O)n(C3CCN(C(=O)C4CC4)CC3)n2)c(C)o1 | 4.79
N[C@@H]1CCC[C@@H](Oc2ccc(F)cc2Oc2cccc(F)c2)[C@@H]1O | -22.2
O=C(NCC1CC1)Nc1cnc2ccc(F)cc2c1O | -8.58
CCn1ncc(CN2CCc3c(nc(-c4cccnc4)[nH]c3=O)C2)c1C | 1.34
Cc1ccc(NCC2(O)CCNCC2)cc1C | 2.27
CC(C)C(NC(=O)c1ccc(N2CCOCC2)nc1)c1cccs1 (stereo unspecified) | -44
CCCNC(=O)C[S+]([O-])Cc1csc(C2CCCCC2)n1 (stereo unspecified) | -48.2

SMILES | cytotoxicity at 10 µM [%]
COc1ccc(N(C)C(=O)C2CN(C)CCO2)cc1Cl (stereo unspecified) | -46.4
CCC(O)CN1CCN(C(=O)c2cccc3c2OCC(=O)N3)CC1 (stereo unspecified) | -7.55
CC(C)(C)CC(NC(=O)c1nc(=O)[nH][nH]1)c1ccc(F)cc1 (stereo unspecified) | -2.42
COc1ccc(C(=O)NS(=O)(=O)c2ccc(CNC(C)=O)s2)cc1 | 1.81
CCCc1noc(C[S+]([O-])CC(=O)NCc2ccccc2)n1 (stereo unspecified) | -4.3
CC(C(=O)NCC(C)(C)c1ccc(Br)cc1)n1cncn1 (stereo unspecified) | 1.73
COc1c(Cl)cc(C(=O)NCc2n[nH]c(C)n2)cc1Cl | 1.42
COc1c(C2CCCN2Cc2nccn2C)c(C)nn1C (stereo unspecified) | 3.06
COC(=O)CC(NC(=O)CCCn1cccn1)c1ccc(Cl)cc1 (stereo unspecified) | 4.7
CNS(=O)(=O)CC(=O)N(C1CCCC1)C1CC1 | -2.78
CCC(=O)NCC(CC)Oc1cccc(F)c1 (stereo unspecified) | -44
Cc1nc(C)c(S(=O)(=O)NC(=O)c2cccs2)s1 | -0.837
Clc1cccc(C(CNCc2cccnc2)N2CCOCC2)c1 (stereo unspecified) | -4.45
Cc1ccc(C(C)(O)CNC(=O)NCCc2ccc3c(c2)CCO3)o1 (stereo unspecified) | -4.53
N#Cc1cccnc1N[C@@H]1c2ccccc2C[C@@H]1O | 2.28
CC(C)CC(NC(=O)C1=CCCC1)C(=O)N1CCC(CO)CC1 (stereo unspecified) | 8.23
CCN(CC(=O)Nc1cc(Cl)ccc1C)C(=O)c1ccc(=O)[nH]n1 | -0.898
CCC(=O)N1CCN(C(=O)Nc2cccc(N3CCOCC3)c2)CC1 | -3.1
N#Cc1ccc(CNC(=O)NC2CCN(c3ncccn3)CC2)cc1 | 11.3
Cc1ccccc1-c1cc(NC(=O)NC2CCC(O)CC2)n(CCO)n1 (stereo unspecified) | 1.09
CCOc1ncccc1NC(=O)c1ccc(C)s1 | -3.89
CN(C)C(=O)C1CCCN1CCCNC(=O)c1cccc2[nH]ncc12 (stereo unspecified) | -1.07
COc1ccc(CC(=O)N(C)C2CCN(C)C2=O)cc1F (stereo unspecified) | 0.0152

SMILES | cytotoxicity at 10 µM [%]
Cc1ccc(C2CN(Cc3cnc(-c4ccccn4)s3)CCO2)o1 (stereo unspecified) | 2.91
NC(=O)N1CCCN(Cc2cc(F)cc(Br)c2)CC1 | 9.91
CC(C)n1nc2c(cc1=O)CN(CCOc1cccc(C#N)c1)CC2 | 13.6
CNS(=O)(=O)CCCN1CCCCCC1c1ccc(C)o1 (stereo unspecified) | -7.58
CN(C)c1cc(CNCc2ccc(N3CCOCC3)cc2)ccn1 | 23.3
CC(C)c1nc(/C=C/c2cnn(-c3ccccc3)c2)ncc1C(=O)O | -11.3
CN(C)c1ncccc1CNC(=O)NCC(c1cccs1)N(C)C (stereo unspecified) | 11.6
CC(C)(C)[S+]([O-])CCNC(=O)c1ccc(Cl)c2cccnc12 (stereo unspecified) | -44.5
Cc1cc(C2CCCN2C(=O)NCc2cccc(F)c2)on1 (stereo unspecified) | 24.8
Cc1cnn(C2CN(CC(O)c3ccc4c(c3)OCCO4)C2)c1 (stereo unspecified) | 21.9
CCS(=O)(=O)N1CCc2c(COC)cncc2C1 | -99
CC(=O)N1CCc2[nH]nc(C(=O)N3CC=CC3)c2C1 | -108
O=C([C@H]1CCCO1)N1CCc2ncc(CN3CCOCC3)n2CC1 | -72.3
CN1CCN(Cc2cnc3n2CCN(C(=O)N2CCCC2)C3)CC1 | -72.3
O=C(CO)N1CCCC2(CCN(c3ccsc3)C2=O)C1 (stereo unspecified) | -66.8
Cc1ncsc1CN1CC[C@H]2C(=O)N(c3ccccc3)CCO[C@H]2C1 | 1.26
O=c1c2ccc(Cl)cc2ncn1CCCN1CCCCC1CO (stereo unspecified) | -2.4
COC(C)(C)C(=O)N[C@H]1CN(c2ncccc2C(N)=O)C[C@@H]1C(C)C | 6.66
CN1CC[C@H]2CN(C(=O)c3csc(Cc4ccccc4)n3)C[C@H]21 | -2.45
Cn1ncc2c(N3CCC(CCO)CC3)nc(C(C)(C)C)nc21 | 14.6
CC(C)Cc1ncc2c(n1)CN(c1nccc(N(C)C)n1)C2 | -6.1
CC(=O)Nc1ccc(CN2CCc3[nH]cnc3C2c2ccc(C)o2)cc1 (stereo unspecified) | 4.93
O=C(CCn1ccc(=O)[nH]c1=O)N1CCC(OCc2cccnc2)CC1 | -15.7

SMILES | cytotoxicity at 10 µM [%]
CCn1nc(CC(C)C)cc1C(=O)N1CCCOC(CN2CCCC2)C1 (stereo unspecified) | -7.66
CC(C)N(C)S(=O)(=O)c1ccc2c(c1)CCN(C(=O)c1cccnn1)C2 | -1.22
CN1CCN([C@@H]2CCN(Cc3cccc(-n4cccn4)c3)C[C@H]2O)CC1 | 8.42
Cc1ccccc1CS(=O)(=O)NCCCN1CCCC1 | -7.49
COc1cc(C(N)=O)c(N(C)S(C)(=O)=O)cc1OC | -7.39
CN(Cc1ccsc1)C(=O)c1cccc(S(=O)(=O)NCC2CCCO2)c1 (stereo unspecified) | -13.8
CC1CN(Cc2cc(C#N)ccc2F)CCN1Cc1nccn1C (stereo unspecified) | -6.33
Cc1noc(C)c1CN(C)C(=O)NC1CCOCC1 | -14.8
CN1CCCC1CNC(=O)CCOc1ccc(Br)cc1 (stereo unspecified) | -16.9
CCn1cnnc1CNC(=O)N1CCC(OCc2ccccc2)CC1 | -5.26
CCn1cnnc1CNC(=O)N1CCN(CCc2ccccc2)CC1 | -8.14
CCC1CN(CC(=O)Nc2cc(C)nn2C)CCO1 (stereo unspecified) | 1.14
CCOc1ccc(CC(CNC(=O)c2sccc2C)C(N)=O)cc1 (stereo unspecified) | -4.18
COc1ccccc1CCNC(=O)N1CCCC(c2nncn2C)C1 (stereo unspecified) | -25.4
O=C(c1ccc2c(c1)COC2)N1CCC(Nc2ccccc2)CC1 | -7.54
Clc1cc(CN2CCCC2Cn2cncn2)c2ncccc2c1 (stereo unspecified) | 1.28
Clc1ccc2cccnc2c1CN1CCCC(Cn2cncn2)C1 (stereo unspecified) | 8.38
CC(C(=O)N1CCC(Nc2cccnn2)CC1)n1ccnc1 (stereo unspecified) | -9.44
CC(C)N(Cc1cccc(F)c1)Cc1nc2c(cnn2C)c(=O)[nH]1 | -10.5
O=C(c1ccc2c(c1)COC2)N1CCN(CC2CC2)CC1 | -7.18
N#Cc1ccc(OCCCN2CCc3cncnc3C2)cc1 | -10
Cc1csc(N2CCN(C(=O)CCc3ccccn3)CC2)n1 | -4.27
Cc1cc(C)n(CC2CCCN2C(=O)Cc2c(C)noc2C)n1 (stereo unspecified) | -4.05

SMILES | cytotoxicity at 10 µM [%]
Cc1cc(N2CCC(NC(=O)C3CC3)CC2)nc(-c2ccncc2)n1 | -3.71
Cc1nn(C)c(C)c1CCn1cncc1-c1ccc2c(c1)CC(C)N2C (stereo unspecified) | -0.168
Cc1nc(Nc2cnccn2)cc(C2CCN(CCO)C2)n1 (stereo unspecified) | 0.636
CCN1CCOCC12CCN(C(=O)Cc1cccs1)CC2 | 6.22
Cn1nc(C2CCN(C(=O)CN3CCCCC3)CC2)c2cccnc21 | -30.1
Cc1cc2c(=O)n3c(nc2s1)CCN(Cc1cnc(C)n1C)CC3 | -7.73
COCCn1cc2c(n1)C(CNCc1ccsc1)OCC2 (stereo unspecified) | 3.89
CN1CCN([C@@H]2CN(C(=O)Cc3ccsc3)[C@@H]3CCCO[C@H]23)CC1 | 2.87
OCCOCc1n[nH]c2c1CN(Cc1ccco1)C2 | 6.71
CCc1ncc(CN[C@@H]2CCCN(C(C)=O)[C@H]2c2ccc(C)s2)cn1 | -26.2
Cc1cccc(CN2C[C@@H]3CN(Cc4ccoc4)CCO[C@@H]3C2)n1 | 6.53
c1cnc(N2CCCC(NCc3cccc4c3OCCO4)C2)nc1 (stereo unspecified) | -8.18
O=C(C1CN(CC2CCOCC2)CC12CCOCC2)N1CCOCC1 (stereo unspecified) | 7.49
O=C1CC2(CCN(Cc3cccnc3)C2)CN1c1ccc2c(c1)OCO2 (stereo unspecified) | -70.2
O=S(=O)(C1CC1)N1CCC2(CC1)CN(Cc1nccs1)CCO2 | 8.1
O[C@@H]1CCN(CC2CCOC2)[C@H]1Cc1cccnc1 (stereo partly specified) | -8.56
Cn1cc(N2CC3(CCN(Cc4cccnc4)CC3)OCC2=O)cn1 | -79.3
CN(C)CCNCCC(Cc1ccccc1)C1CCOC(C)(C)C1 (stereo unspecified) | 1.51
COc1ccc(CCNC(=O)C2CCC(Cn3cnnn3)CC2)cc1 (stereo unspecified) | 10.2
